Values after ≈ are worked out from the molar mass of the structure shown.
What was measured:
Format in all cases: functional
[1] = system: Meyerozyma guilliermondii; assay: The compound was tested for antifungal activity against Candida guilliermondii MY1019 using agar dilution assay
How it was run: (§1)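 Standardized agar dilution in Kimmig agar with 5% glycerol. Lysosomotropic detergents solubilized in 10% Me₂SO. Twofold serial dilutions in sterile distilled water gave final agar concentrations of 128 to 0.06 μg/mL. Stated error ±1 dilution stage.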

[2] = system: Rhizomucor miehei; assay: The compound was evaluated for zone inhibition against Rhizomucor miehei (MF4784) using disk diffusion assay
How it was run: (§2)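 Filter-paper disks (6.2 mm) loaded with 25 μL of a 250 μg/mL methanol solution, dried at room temperature, laid on seeded agar and rewet with 25 μL 10% aqueous Me₂SO. Media were unbuffered, pH ca. 4.5–5.6: potato dextrose agar for filamentous fungi, sabouraud dextrose agar for yeasts, unless noted. Inhibition zone diameter read after overnight incubation, ±1 mm. Zone edges scored fuzzy, slightly hazy, hazy or very hazy.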

[3] = system: Kluyveromyces marxianus; assay: The compound was evaluated for zone inhibition against Kluyveromyces fragilis MY1113 using disk diffusion assay; 13 Fuzzy edges; how it was run: as §2
[4] = system: Cercospora beticola; assay: The compound was evaluated for zone inhibition against Cercospora beticola (MF4608) using disk diffusion assay; 22 Fuzzy edges
How it was run: (§3)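 Disk diffusion: 25 μL of 250 μg/mL drug in methanol on 6.2 mm paper disks, dried at room temperature, placed on seeded agar and rewet with 25 μL 10% aqueous Me₂SO. Zones were read after overnight incubation, ±1 mm. Media were unbuffered, pH ca. 4.5–5.6: potato dextrose agar for filamentous fungi, Sabouraud dextrose for yeasts, unless YNB (76 mM ammonium sulfate, sole nitrogen source) or YED is named. Zone edges were scored fuzzy, slightly hazy, hazy or very hazy.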

[5] = system: Candida tropicalis; assay: The compound was tested for antifungal activity against Candida tropicalis MY1011 using agar dilution assay
How it was run: (§4)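 Standardized agar dilution on Kimmig agar with 5% glycerol. Detergents solubilized in 10% Me2SO; desoxycholate-stabilized amphotericin B diluted and titrated in sterile distilled water. Twofold dilutions in sterile distilled water gave final agar concentrations of 128 to 0.06 μg/mL. Error limit ±1 dilution stage.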

[6] = system: Candida albicans; assay: The compound was tested for antifungal activity against Candida stellatoidea MY1017 using agar dilution assay; how it was run: as §4
[7] = system: Papiliotrema laurentii; assay: The compound was evaluated for zone inhibition against Cryptococcus laurentii MY1077 using disk diffusion assay; 22 Fuzzy edges; how it was run: as §2
[8] = system: Ustilago maydis; assay: The compound was evaluated for zone inhibition against Ustilago zeae (MF1996) using disk diffusion assay; 28 Fuzzy edges; how it was run: as §2
[9] = system: Saccharomyces cerevisiae; assay: The compound was evaluated for mean zone diameter (inhibition) against yeast at the concentration of 250 ug/mL
How it was run: (§5)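 Filter-paper disk diffusion (6.2 mm disks) with drug in methanol at the stated level, 25 μL per disk. Disks were air-dried at room temperature, laid on seeded agar, rewet with 25 μL 10% aqueous Me₂SO and incubated overnight. Media were unbuffered, pH ca. 4.5–5.6. The panel was 21 yeasts and 21 filamentous fungi. Zones of 0 mm were excluded from means.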

[10] = system: Penicillium italicum; assay: The compound was tested for antifungal activity against Penicillium italicum MF2819 using agar dilution assay; how it was run: as §4
[11] = system: Candida albicans; assay: The compound was tested for antifungal activity against Candida albicans MY1013 using agar dilution assay; how it was run: as §1
[12] = system: Nakaseomyces glabratus; assay: The compound was evaluated for zone inhibition against Torulopsis glabrata MY1062 using disk diffusion assay; how it was run: as §2
[13] = system: Candida parapsilosis; assay: The compound was tested for antifungal activity against Candida parapsilosis MY1009 using agar dilution assay; settings: Lodderomyces parapsilosis; how it was run: as §1
[14] = system: Saccharomyces cerevisiae; assay: The compound was tested for antifungal activity against Saccharomyces cerevisiae MY1027 using agar dilution assay; how it was run: as §4
[15] = system: Phoma; assay: The compound was evaluated for zone inhibition against Phoma sp (MF4332) using disk diffusion assay; 23 Fuzzy edges; how it was run: as §2
[16] = system: Aspergillus fumigatus; assay: The compound was tested for antifungal activity against Aspergillus fumigatus MF4839 using agar dilution assay; how it was run: as §1
[17] = system: Saccharomyces cerevisiae; assay: The compound was evaluated for zone inhibition against Saccharomyces cerevisiae YED MY34 using disk diffusion assay; how it was run: as §2
[18] = system: Naganishia albida; assay: The compound was evaluated for zone inhibition against Cryptococcus albidus MY1070 using disk diffusion assay; 23 Fuzzy edges; how it was run: as §3
[19] = system: Nakaseomyces glabratus; assay: The compound was tested for antifungal activity against Torulopsis glabrata MY1059 using agar dilution assay; how it was run: as §4
[20] = system: Saccharomyces cerevisiae; assay: The compound was evaluated for mean zone diameter (inhibition) against yeast at the concentration of 125 ug/mL; how it was run: as §5
[21] = system: Fusarium oxysporum; assay: The compound was evaluated for zone inhibition against Fusarium oxysporum (MF4014) using disk diffusion assay; how it was run: as §2
[22] = system: Candida tropicalis; assay: The compound was tested for antifungal activity against Candida tropicalis MY1012 using agar dilution assay; how it was run: as §4
[23] = system: Candida albicans; assay: The compound was tested for antifungal activity against Candida albicans MY1058 using agar dilution assay; how it was run: as §1
[24] = system: Candida albicans; assay: The compound was tested for antifungal activity against Candida albicans MY1055 using agar dilution assay; how it was run: as §1
[25] = system: Trichoderma; assay: The compound was evaluated for zone inhibition against Trichoderma sp (MF4064) using disk diffusion assay; how it was run: as §2
[26] = system: Cryptococcus neoformans; assay: The compound was tested for antifungal activity against Cryptococcus neoformans MY1051 using agar dilution assay; how it was run: as §4
[27] = system: Aspergillus flavus; assay: The compound was tested for antifungal activity against Aspergillus flavus MF0383 using agar dilution assay; how it was run: as §1
[28] = system: Candida albicans; assay: The compound was tested for antifungal activity against Candida albicans MY0992 using agar dilution assay; how it was run: as §1
[29] = system: Candida parapsilosis; assay: The compound was tested for antifungal activity against Candida parapsilosis MY1010 using agar dilution assay; settings: Lodderomyces parapsilosis; how it was run: as §1
[30] = system: Papiliotrema laurentii; assay: The compound was evaluated for zone inhibition against Cryptococcus laurentii MY1074 using disk diffusion assay; 16 slightly hazy; how it was run: as §2
[31] = system: Diutina rugosa; assay: The compound was tested for antifungal activity against Candida rugosa MY1022 using agar dilution assay; how it was run: as §1
[32] = system: Candida albicans; assay: The compound was tested for antifungal activity against Candida albicans My1029 using agar dilution assay; how it was run: as §1
[33] = system: Penicillium; assay: The compound was evaluated for zone inhibition against Penicillium sp (MF5020) using disk diffusion assay; 21 Fuzzy edges; how it was run: as §2
[34] = system: Candida tropicalis; assay: The compound was evaluated for zone inhibition against Candida tropicalis MY1012 using disk diffusion assay; 25 Fuzzy edges; how it was run: as §3
[35] = system: Cryptococcus neoformans; assay: The compound was tested for antifungal activity against Cryptococcus neoformans MY1146 using agar dilution assay; how it was run: as §4
[36] = system: Trichoderma viride; assay: The compound was evaluated for zone inhibition against Trichoderma lignorum (MF3560) using disk diffusion assay; 24 Fuzzy edges; how it was run: as §2
[37] = system: Kluyveromyces marxianus; assay: The compound was tested for antifungal activity against Candida pseudotropicalis MY1040 using agar dilution assay; how it was run: as §1
[38] = system: Saccharomyces cerevisiae; assay: The compound was evaluated for mean zone diameter (inhibition) against yeast at the concentration of 62.5 ug/mL; how it was run: as §5
[39] = system: Cephalosporium; assay: The compound was evaluated for zone inhibition against Cephalosporium sp (MF4641) using disk diffusion assay; how it was run: as §3
[40] = system: Saccharomyces cerevisiae; assay: The compound was evaluated for zone inhibition against Saccharomyces cerevisiae MY410 using disk diffusion assay; 9 Fuzzy edges; how it was run: as §2
[41] = system: Pichia kudriavzevii; assay: The compound was tested for antifungal activity against Candida krusei MY1020 using agar dilution assay; how it was run: as §1
[42] = system: Penicillium; assay: The compound was evaluated for zone inhibition against Penicillium sp (MF5014) using disk diffusion assay; 22 Fuzzy edges; how it was run: as §2
[43] = system: Penicillium; assay: The compound was evaluated for zone inhibition against Penicillium sp (MF5016) using disk diffusion assay; 25 Fuzzy edges; how it was run: as §2

MIC [1]: 16 µg/mL (≈ 67.7 µM) | MIC [5]: 32 µg/mL (≈ 135 µM) | MIC [6]: 16 µg/mL (≈ 67.7 µM) | MIC [10]: 4 µg/mL (≈ 16.9 µM) | MIC [11]: 16 µg/mL (≈ 67.7 µM) | MIC [13]: 32 µg/mL (≈ 135 µM) | MIC [14]: 8 µg/mL (≈ 33.8 µM) | MIC [16]: 16 µg/mL (≈ 67.7 µM) | MIC [19]: 16 µg/mL (≈ 67.7 µM) | MIC [22]: 8 µg/mL (≈ 33.8 µM) | MIC [23]: 32 µg/mL (≈ 135 µM) | MIC [24]: 32 µg/mL (≈ 135 µM) | MIC [26]: 4 µg/mL (≈ 16.9 µM) | MIC [27]: 16 µg/mL (≈ 67.7 µM) | MIC [28]: 32 µg/mL (≈ 135 µM) | MIC [29]: 16 µg/mL (≈ 67.7 µM) | MIC [31]: 32 µg/mL (≈ 135 µM) | MIC [32]: 32 µg/mL (≈ 135 µM) | MIC [35]: 4 µg/mL (≈ 16.9 µM) | MIC [37]: 16 µg/mL (≈ 67.7 µM) | MIC [41]: 32 µg/mL (≈ 135 µM)
Structure (SMILES): CCCCCCCCCCCCn1ccnc1
Inhibition zone [2]: 15 mm | Inhibition zone [3]: 13 mm | Inhibition zone [4]: 22 mm | Inhibition zone [7]: 22 mm | Inhibition zone [8]: 28 mm | Inhibition zone [9]: 16.8 mm | Inhibition zone [12]: 11 mm | Inhibition zone [15]: 23 mm | Inhibition zone [17]: 15 mm | Inhibition zone [18]: 23 mm | Inhibition zone [20]: 15.8 mm | Inhibition zone [21]: 18 mm | Inhibition zone [25]: 18 mm | Inhibition zone [30]: 16 mm | Inhibition zone [33]: 21 mm | Inhibition zone [34]: 25 mm | Inhibition zone [36]: 24 mm | Inhibition zone [38]: 14.4 mm | Inhibition zone [39]: 13 mm | Inhibition zone [40]: 9 mm | Inhibition zone [42]: 22 mm | Inhibition zone [43]: 25 mm

— ChEMBL document CHEMBL1123822, “Lysosomotropic agents. 7. Broad-spectrum antifungal activity of lysosomotropic detergents” (1987)
